Here are results for 41 molecules from ChEMBL document CHEMBL1125845, “Indazolinones, a new series of redox-active 5-lipoxygenase inhibitors with built-in selectivity and oral activity” (J Med Chem, 1991).

pIC50: −log10 of the molar value. Where only a bound is given, the exact number is not on record here.

In assay [1] the target is T1, Cyclooxygenase (Rattus norvegicus, UniProt P35355+Q63921).
T1 sequence (P35355 whole entry): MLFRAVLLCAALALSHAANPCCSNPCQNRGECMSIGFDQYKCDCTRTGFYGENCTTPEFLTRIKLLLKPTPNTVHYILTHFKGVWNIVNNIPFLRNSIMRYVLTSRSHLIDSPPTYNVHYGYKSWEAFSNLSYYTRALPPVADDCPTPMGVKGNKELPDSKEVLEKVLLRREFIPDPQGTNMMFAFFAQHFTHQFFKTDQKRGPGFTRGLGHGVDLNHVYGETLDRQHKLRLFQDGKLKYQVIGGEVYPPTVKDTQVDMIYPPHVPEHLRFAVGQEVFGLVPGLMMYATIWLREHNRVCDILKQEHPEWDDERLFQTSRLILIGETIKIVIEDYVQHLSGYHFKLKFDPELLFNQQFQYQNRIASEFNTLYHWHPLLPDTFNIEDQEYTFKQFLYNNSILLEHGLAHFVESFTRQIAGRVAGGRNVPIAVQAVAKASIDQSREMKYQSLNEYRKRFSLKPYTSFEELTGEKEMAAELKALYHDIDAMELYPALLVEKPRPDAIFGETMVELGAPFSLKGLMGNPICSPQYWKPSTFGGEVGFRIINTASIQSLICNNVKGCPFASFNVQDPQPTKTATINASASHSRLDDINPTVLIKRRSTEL
T1 sequence (Q63921 whole entry): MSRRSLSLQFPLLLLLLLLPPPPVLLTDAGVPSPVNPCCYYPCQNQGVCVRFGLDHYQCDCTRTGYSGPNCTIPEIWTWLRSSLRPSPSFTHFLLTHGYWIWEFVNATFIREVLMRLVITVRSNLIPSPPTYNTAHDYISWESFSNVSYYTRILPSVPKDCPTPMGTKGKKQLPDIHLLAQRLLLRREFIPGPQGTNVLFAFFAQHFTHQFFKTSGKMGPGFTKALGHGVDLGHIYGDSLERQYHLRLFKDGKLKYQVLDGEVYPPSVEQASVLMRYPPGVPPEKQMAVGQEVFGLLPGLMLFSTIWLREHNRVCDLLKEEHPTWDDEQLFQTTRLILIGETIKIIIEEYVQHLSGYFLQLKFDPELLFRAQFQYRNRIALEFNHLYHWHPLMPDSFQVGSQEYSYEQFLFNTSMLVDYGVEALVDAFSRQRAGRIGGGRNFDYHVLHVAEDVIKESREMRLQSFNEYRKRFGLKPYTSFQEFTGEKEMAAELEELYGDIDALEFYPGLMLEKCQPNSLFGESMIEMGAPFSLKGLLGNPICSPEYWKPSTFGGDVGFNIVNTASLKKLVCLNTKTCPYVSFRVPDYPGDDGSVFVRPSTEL
The experiment in a line: In vitro inhibition of PGE-2 production was measured in rat blood. The class given is functional.

For assay [2], the target named is T2, Polyunsaturated fatty acid 5-lipoxygenase (Rattus norvegicus, UniProt P12527).
T2 sequence (P12527 whole entry): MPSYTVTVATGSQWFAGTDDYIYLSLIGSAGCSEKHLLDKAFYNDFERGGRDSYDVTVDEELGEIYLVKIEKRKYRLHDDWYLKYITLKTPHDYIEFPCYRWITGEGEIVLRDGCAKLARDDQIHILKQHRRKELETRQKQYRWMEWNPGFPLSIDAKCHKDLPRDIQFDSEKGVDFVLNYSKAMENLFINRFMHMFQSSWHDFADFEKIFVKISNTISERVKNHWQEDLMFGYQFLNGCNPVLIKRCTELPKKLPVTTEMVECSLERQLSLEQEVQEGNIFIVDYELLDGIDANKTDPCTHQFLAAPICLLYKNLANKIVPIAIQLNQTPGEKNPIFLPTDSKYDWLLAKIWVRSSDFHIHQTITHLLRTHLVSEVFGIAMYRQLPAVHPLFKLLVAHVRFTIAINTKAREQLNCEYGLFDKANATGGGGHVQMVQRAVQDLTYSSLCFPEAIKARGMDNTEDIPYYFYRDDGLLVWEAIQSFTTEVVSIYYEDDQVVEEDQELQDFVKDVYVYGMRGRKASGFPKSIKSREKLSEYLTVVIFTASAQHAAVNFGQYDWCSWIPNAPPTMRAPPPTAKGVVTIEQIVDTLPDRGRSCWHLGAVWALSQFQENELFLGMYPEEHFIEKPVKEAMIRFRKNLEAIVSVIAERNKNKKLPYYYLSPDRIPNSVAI
The experiment in a line: In vitro inhibition of LTB4 production was measured in rat blood. The class given is functional. The method, boiled down:
(§1)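 Pooled heparinized blood from male Alderley Park Wistar rats (vena cava) held on ice; preincubated with compound in DMSO (1% final) 15 min at 37 °C, then A23187 (20 µg/mL) added for a further 15 min; stopped with cocktail of indomethacin, EGTA and azide; plasma LTB4 and PGE2 by radioimmunoassay. IC50 by nonlinear regression from two experiments.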

The target of assay [3] is Polyunsaturated fatty acid 5-lipoxygenase (Canis lupus familiaris). Put plainly: Ex vivo inhibition of LTB4 production was measured in dog blood.
Another assay is filed under the species Canis familiaris. Put plainly: In vitro test for the induction of the production of methemoglobin (MHb) in dog blood. In kind it is functional, Canis lupus familiaris. The method, boiled down: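 Pooled heparinized dog blood (leg vein) incubated with compound for 2 h at 37 °C; methemoglobin quantified by cooximeter.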
In assay [4] the target is T1, Cyclooxygenase. The experiment in a line: In vitro inhibition of PGE-2 (PG) production in rat blood; 3-30. The class given is functional. The procedure, abridged: as §1

Turning to `O=c1c2ccccc2[nH]n1-c1ccccc1`, on Cyclooxygenase [1], the concentration for half-maximal inhibition (IC50) was 2.7 µM.

`O=c1c2ccccc2[nH]n1Cc1ccccc1`: the IC50 against Cyclooxygenase [1] came to 18 µM.

In turn, `c1ccc(COc2[nH]nc3ccccc23)cc1` showed a pIC50 in assay [2] of less than 4.52.

As for `O=c1[nH]n(-c2ccccc2)c2ccccc12`, the pIC50 in assay [2] is 4.52.

In turn, `Cn1c2ccccc2c(=O)n1Cc1ccccc1` gave a pIC50 in assay [2] of less than 4.52. The same molecule returned an ED50 in assay [3] of more than 100 mg/kg.

In the case of `Oc1n[nH]c2ccccc12`, the ED25 in the assay listed under Canis familiaris is 40 µM. For the same molecule, on Cyclooxygenase [1], the 50% inhibitory concentration (IC50) amounted to 30 µM.

In the case of `Cc1ccc(Cn2[nH]c3ccccc3c2=O)cn1`, the IC50 at Cyclooxygenase [1] is 21 µM. The molecule further showed a pIC50 in assay [2] of 5.60. In assay [3], this molecule came in with an ED50 of 10 mg/kg.

In turn, `O=c1c2ccccc2[nH]n1Cc1c[nH]c2ccccc12` came in with an IC50 on Cyclooxygenase [1] of 94 µM.

With `C[C@H](c1cccc2ccccc12)n1[nH]c2ccccc2c1=O`, the IC50 on Cyclooxygenase [1] turned out to be 400 µM. The molecule further gave a negative logarithm of the IC50 (pIC50) in assay [2] of 5.85. The ED50 in assay [3] was more than 100 mg/kg.

With `Cc1ccncc1Cn1[nH]c2ccccc2c1=O`, the concentration for half-maximal inhibition (IC50) at Cyclooxygenase [1] was more than 30 µM. This molecule also gave a pIC50 in assay [2] of 5.52. The median effective dose (ED50) in assay [3] was 5 mg/kg.

For `O=c1c2ccccc2[nH]n1Cc1ccc2ccccc2c1`, the 50% inhibitory concentration (IC50) at Cyclooxygenase [1] turned out to be 18 µM.

`O=c1c2ccccc2[nH]n1CCCc1ccccc1` came in with an IC50 against Cyclooxygenase [1] of 3.8 µM. For the same molecule, the pIC50 in assay [2] is 6.27. Besides, in assay [3], the ED50 was more than 100 mg/kg.

Consider `O=c1c2ccccc2[nH]n1Cc1cccnc1`, for which the ED25 in the assay listed under Canis familiaris turned out to be 7.5 µM. Further, the 50% inhibitory concentration (IC50) against Cyclooxygenase [1] was more than 300 µM.

With `O=c1c2ccccc2[nH]n1Cc1ccccn1`, on Cyclooxygenase [1], the concentration for half-maximal inhibition (IC50) is 67 µM.

As for `C[C@@H](c1cccc2ccccc12)n1[nH]c2ccccc2c1=O`, at Cyclooxygenase [1], the IC50 was determined as 48 µM. Further, in assay [2], the negative-log IC50 (pIC50) is 4.96.

For `O=c1c2ccccc2[nH]n1Cc1cccnc1Cl`, the half-inhibitory concentration (IC50) on Cyclooxygenase [1] amounted to 12 µM. Moreover, in assay [2], the pIC50 was 5.85. Besides, the ED50 in assay [3] was 5 mg/kg.

In the assay listed under Canis familiaris, `Cn1[nH]c2ccccc2c1=O` had an ED25 of 10 µM. The concentration for half-maximal inhibition (IC50) against Cyclooxygenase [1] amounted to 17 µM.

Regarding `O=c1c2ccccc2[nH]n1Cc1cncc(Br)c1`, on Cyclooxygenase [1], the IC50 was 39 µM. Moreover, the pIC50 in assay [2] is 6.00. In addition, the median effective dose (ED50) in assay [3] worked out at 10 mg/kg.

Turning to `CCCCCNC(=O)c1cccc2[nH]n(Cc3cccnc3)c(=O)c12`, the ED25 in the assay filed under Canis familiaris is more than 250 µM.

Take `O=c1c2ccccc2[nH]n1CCc1ccccc1`: the concentration for half-maximal inhibition (IC50) at Cyclooxygenase [1] was determined as 15 µM.

At Cyclooxygenase [4], `O=c1c2ccccc2[nH]n1Cc1ccc(Cl)nc1` returned an IC50 of 3 µM. Besides, the pIC50 in assay [2] is more than 6.00. The ED50 in assay [3] was found to be 15 mg/kg.

On to `O=c1c2ccccc2[nH]n1CCCCc1ccccc1`, for which the concentration for half-maximal inhibition (IC50) on Cyclooxygenase [1] worked out at 26 µM. In addition, the negative-log IC50 (pIC50) in assay [2] is 6.11. The same molecule returned an ED50 in assay [3] of more than 100 mg/kg.

Turning to `O=c1c2ccccc2[nH]n1Cc1cncs1`, the half-maximal inhibitory concentration (IC50) at Cyclooxygenase [1] was more than 100 µM.

`O=c1c2ccccc2[nH]n1Cc1ccco1` came in with an IC50 against Cyclooxygenase [1] of 13 µM.

`O=c1c2ccccc2[nH]n1Cc1cccs1` registered an IC50 against Cyclooxygenase [1] of 26 µM.

For the molecule `O=c1c2ccccc2[nH]n1Cc1ccncc1`, the IC50 on Cyclooxygenase [1] was 280 µM.

In turn, `O=c1c2ccccc2[nH]n1Cc1cccc2ccccc12` came in with a concentration for half-maximal inhibition (IC50) against Cyclooxygenase [1] of 100 µM. In assay [2], this molecule had a pIC50 of 6.21. The same molecule returned an ED50 in assay [3] of more than 100 mg/kg.

On to `Cc1ncccc1Cn1[nH]c2ccccc2c1=O`, for which the IC50 against Cyclooxygenase [1] was 58 µM. In assay [2], the negative logarithm of the IC50 (pIC50) is 5.59. Also, the ED50 in assay [3] came out at 10 mg/kg.

In the assay listed under Canis familiaris, `CCCCCNC(=O)c1cccc2[nH]n(C)c(=O)c12` displayed an ED25 of more than 250 µM.

`Cc1cncc(Cn2[nH]c3ccccc3c2=O)c1` gave a 50% inhibitory concentration (IC50) on Cyclooxygenase [1] of 81 µM. In addition, the pIC50 in assay [2] is 5.74. For the same molecule, in assay [3], the ED50 was found to be 15 mg/kg.

`COc1ccc(Cn2[nH]c3ccccc3c2=O)cn1` yielded a 50% inhibitory concentration (IC50) on Cyclooxygenase [4] of 3 µM.

`Cn1[nH]c(=O)c2ccccc21` came in with an IC50 at Cyclooxygenase [1] of 20 µM. This molecule showed a pIC50 in assay [2] of 5.52. The same molecule gave a median effective dose (ED50) in assay [3] of more than 100 mg/kg.

With `COc1nn(Cc2ccccc2)c2ccccc12`, the pIC50 in assay [2] was less than 4.52.

In assay [2], `Cn1c(=O)c2ccccc2n1Cc1ccccc1` gave a pIC50 of less than 4.52.

For `CCCCCNC(=O)c1cccc2n[nH]c(O)c12`, the ED25 in the assay filed under Canis familiaris was more than 250 µM.

Turning to `O=c1[nH]n(Cc2ccccc2)c2ccccc12`, on Cyclooxygenase [1], the half-maximal inhibitory concentration (IC50) is 31 µM. The negative logarithm of the IC50 (pIC50) in assay [2] was 5.47.

In turn, `O=c1cc(-c2ccccc2)oc2cc(O)c(O)c(O)c12` [BAICALEIN] showed an IC50 against Cyclooxygenase [1] of 50 µM.

`NC1=NN(c2cccc(C(F)(F)F)c2)CC1` [BW-755C] had an IC50 against Cyclooxygenase [1] of 5 µM.

In the case of `CC(Cc1ccc(O)c(O)c1)C(C)Cc1ccc(O)c(O)c1` (stereo unspecified) [NORDIHYDROGUAIARETIC ACID], the IC50 at Cyclooxygenase [1] came out at 30 µM.

In turn, `O=C1CCN(c2ccccc2)N1` [PHENIDONE] yielded a 50% inhibitory concentration (IC50) against Cyclooxygenase [1] of 3 µM.

Take `O=c1c(O)c(-c2ccc(O)c(O)c2)oc2cc(O)cc(O)c12` [QUERCETIN]: the IC50 at Cyclooxygenase [1] stood at 50 µM.

Broadly, the IC50 is the concentration at which inhibition is half-maximal. What is called pIC50 is the negative decadic logarithm of the IC50, by convention in mol/L. The low end stands for a high IC50, the high end for a low IC50. One may read the ED50 as the dose that gives a 50% effect, or the effect in half of the subjects.
